17 molecules from ChEMBL document CHEMBL1944602, “Synthesis and biological characterisation of sirtuin inhibitors based on the tenovins” (Bioorg Med Chem, 2012) can be followed below.

Each structure is given as a SMILES string. Calls of active or inactive are those of the source. No cut-off for these calls is given here. Bounds are passed on as bounds.

The target in assay [1] is T1, NAD-dependent protein deacetylase sirtuin-1 (Homo sapiens) (UniProt Q96EB6).
T1 sequence (whole entry): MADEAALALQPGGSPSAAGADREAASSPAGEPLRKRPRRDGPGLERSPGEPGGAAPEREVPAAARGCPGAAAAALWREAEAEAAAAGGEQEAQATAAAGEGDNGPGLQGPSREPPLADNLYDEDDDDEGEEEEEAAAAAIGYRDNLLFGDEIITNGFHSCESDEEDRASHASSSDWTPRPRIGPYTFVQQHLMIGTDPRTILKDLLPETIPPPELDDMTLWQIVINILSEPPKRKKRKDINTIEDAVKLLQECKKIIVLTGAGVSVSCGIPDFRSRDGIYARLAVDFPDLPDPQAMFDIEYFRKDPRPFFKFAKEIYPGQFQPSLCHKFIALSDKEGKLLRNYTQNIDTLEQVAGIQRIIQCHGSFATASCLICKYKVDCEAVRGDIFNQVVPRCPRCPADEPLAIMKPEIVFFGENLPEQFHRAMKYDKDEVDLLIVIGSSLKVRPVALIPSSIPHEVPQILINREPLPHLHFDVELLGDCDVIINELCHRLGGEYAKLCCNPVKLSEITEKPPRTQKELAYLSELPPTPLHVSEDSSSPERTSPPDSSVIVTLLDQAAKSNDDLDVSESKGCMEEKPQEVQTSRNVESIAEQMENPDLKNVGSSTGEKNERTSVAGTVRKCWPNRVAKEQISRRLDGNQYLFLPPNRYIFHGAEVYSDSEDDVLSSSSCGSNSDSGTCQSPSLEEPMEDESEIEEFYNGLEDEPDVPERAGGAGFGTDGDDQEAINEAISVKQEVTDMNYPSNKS
Put plainly: Inhibition of SirT1 in human ARN8 cells assessed as p53 activation at 10 uM by beta-galactosidase reporter gene assay. The format is cell-based. A digest of the protocol:
(§1)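 p53-dependent transcription measured with a beta-galactosidase reporter in ARN8 cells, run in triplicate. Read-out is the ratio of signal in treated cells to DMSO-control cells, given to 2 significant figures; a positive or negative activity call is also recorded.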
A general note: In a reporter assay the amount or activity of a reporter protein is the signal.

Assay [2] concerns the target T2, NAD-dependent protein deacetylase sirtuin-2 (Homo sapiens, UniProt Q8IXJ6).
T2 sequence (Q8IXJ6 whole entry): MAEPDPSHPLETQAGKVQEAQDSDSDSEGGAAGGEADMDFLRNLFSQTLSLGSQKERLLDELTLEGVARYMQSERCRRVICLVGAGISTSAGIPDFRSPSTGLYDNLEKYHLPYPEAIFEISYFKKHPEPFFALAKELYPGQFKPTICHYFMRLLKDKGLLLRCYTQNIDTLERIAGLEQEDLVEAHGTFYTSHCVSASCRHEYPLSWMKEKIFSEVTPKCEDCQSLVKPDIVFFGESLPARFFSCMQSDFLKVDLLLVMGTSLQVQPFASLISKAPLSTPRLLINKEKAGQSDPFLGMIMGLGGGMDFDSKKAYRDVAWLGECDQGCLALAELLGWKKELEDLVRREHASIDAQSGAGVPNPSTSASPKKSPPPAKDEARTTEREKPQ
Put plainly: Inhibition of recombinant human SitT2 by Fluor de Lys fluorescence assay.

For assay [3], the target named is T1, NAD-dependent protein deacetylase sirtuin-1 (Homo sapiens). Nature of the assay: Inhibition of SirT1 in human ARN8 cells assessed as p53 activation at 20 uM by beta-galactosidase reporter gene assay. The format is cell-based. The method, boiled down:
as §1

Assay [4] concerns the target T3, NAD-dependent protein deacetylase sirtuin-1 (Homo sapiens, UniProt Q96EB6).
T3 sequence (Q96EB6 whole entry): T1 sequence (whole entry)
Put plainly: Inhibition of recombinant human SitT1 by Fluor de Lys fluorescence assay.

The target of assay [5] is T1, NAD-dependent protein deacetylase sirtuin-1 (Homo sapiens). Put plainly: Inhibition of SirT1 in human ARN8 cells assessed as p53 activation at 10 uM by beta-galactosidase reporter gene assay relative to control. In kind it is cell-based. A digest of the protocol:
as §1

For assay [6] the target is unchanged. Put plainly: Inhibition of SirT1 in human ARN8 cells assessed as p53 activation at 5 uM by beta-galactosidase reporter gene assay relative to control. In kind it is cell-based. A digest of the protocol:
as §1

For assay [7] the target is unchanged. Nature of the assay: Inhibition of recombinant human SitT1 at 60 uM by Fluor de Lys fluorescence assay. The method, boiled down: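 Human recombinant SirT1 deacetylation measured with the Fluor de Lys fluorescence kit at a fixed 60 µM inhibitor. Tested on two separate occasions; percent inhibition reported as a mean weighted to the standard error.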
Assay [8] shares this target. Nature of the assay: Inhibition of SirT1 in human ARN8 cells assessed as p53 activation at 5 uM by beta-galactosidase reporter gene assay. The format is cell-based. The method, boiled down: as §1
Assay [9] shares this target. Nature of the assay: Inhibition of SirT1 in human ARN8 cells assessed as p53 activation at 20 uM by beta-galactosidase reporter gene assay relative to control. In kind it is cell-based. A digest of the protocol:
as §1

Regarding `CN(C)CCCCC(=O)Nc1ccc(NC(=S)NC(=O)c2ccc(Cl)cc2)cc1`, the inhibition entry in assay [1], in assay [3] and in assay [8] was “inactive” each time. Further, the IC50 in assay [2] and in [4] was greater than 90 µM throughout. The fold change (FC) was found to be 1.2 in [5], 1.1 in assay [6] and 1.01 in assay [9]. Besides, the inhibition in assay [7] is 53.4%.

`Cc1ccc(C(=O)NC(=S)Nc2ccc(NC(=O)CCCCN(C)C)cc2)cc1`: the inhibition entry in [1], in [3] and in assay [8] was “inactive” throughout. Also, the IC50 in assay [2] and in assay [4] was greater than 90 µM each time. The results for the fold change (FC) in [5], in [6] and in [9] were 1.1, 1.2 and 1.1, respectively. In addition, in assay [7], the inhibition worked out at 47.3%.

As for `CN(C)CCCCC(=O)Nc1ccc(NC(=S)NC(=O)c2ccc(Cl)c(Cl)c2)cc1`, the inhibition result in assay [1], in assay [3] and in assay [8] was “inactive” throughout. For the same molecule, the fold change (FC) in assay [5] is 1.1; in assay [6], 1.04; in [9], 0.97. Also, the inhibition in assay [7] is 8.1%.

Turning to `CN(C)CCCCC(=O)Nc1ccc(NC(=S)NC(=O)c2cccc(Br)c2)cc1`, the inhibition entry in [1] and in assay [8] was “inactive” throughout. Also, the figures for the fold change (FC) in assay [5], in assay [6] and in assay [9] were 1.2, 1.1 and 1.2, respectively. In addition, the inhibition in assay [7] amounted to 70.5%.

Turning to `CN(C)CCCCC(=O)Nc1ccc(NC(=S)NC(=O)c2ccccc2Cl)cc1`, the inhibition entry in assay [1], in [3] and in [8] was “inactive” in each case. For the same molecule, the IC50 in [2] and in [4] was greater than 90 µM in each case. Further, the fold change (FC) amounted to 1.1 in assay [5], 1.2 in [6] and 1.2 in assay [9]. In assay [7], the inhibition was 29.3%.

Regarding `COc1cccc(C(=O)NC(=S)Nc2ccc(NC(=O)CCCCN(C)C)cc2)c1`, the inhibition result in [1], in assay [3] and in assay [8] was “inactive” in each case. The fold change (FC) in assay [5] came to 1.1; in [6], 1.1; in assay [9], 1.2. For the same molecule, in assay [7], the inhibition was found to be 25.3%.

`CCCc1ccc(C(=O)NC(=S)Nc2ccc(NC(=O)CCCCN(C)C)cc2)cc1`: the inhibition result in assay [1] and in assay [3] was “Active” each time. The IC50 in assay [2] is 7.85 µM; in assay [4], 60.2 µM. The fold change (FC) is 1.5 in [5], 1 in assay [6] and 2.4 in assay [9]. In addition, the inhibition in assay [7] amounted to 50.9%. For the same molecule, the inhibition result in assay [8] is “inactive”.

Consider `COc1ccc(C(=O)NC(=S)Nc2ccc(NC(=O)CCCCN(C)C)cc2)cc1`, for which the inhibition result in assay [1], in assay [3] and in assay [8] was “inactive” in each case. Further, the IC50 in assay [2] was 50.6 µM; in assay [4], greater than 90 µM. The fold change (FC) in assay [5] worked out at 1.1; in [6], 1; in assay [9], 1.12. Besides, in assay [7], the inhibition amounted to 48.5%.

Consider `CN(C)CCCCNC(=O)c1ccc(NC(=S)NC(=O)c2ccc(C(C)(C)C)cc2)cc1`, for which the inhibition result in assay [1] and in assay [3] was “Active” throughout. For the same molecule, the IC50 in assay [2] came to 12.4 µM; in [4], 17.9 µM. Further, the fold change (FC) in assay [5] is 3.9; in [9], 5.5. In assay [7], the inhibition was 72.5%.

Turning to `CN(C)CCCCC(=O)Nc1ccc(NC(=S)NC(=O)c2ccccc2)cc1`, the inhibition result in assay [1], in assay [3] and in assay [8] was “inactive” each time. For the same molecule, the IC50 in assay [2] and in assay [4] was greater than 90 µM in each case. For the same molecule, the fold change (FC) in assay [5] came out at 0.97; in assay [6], 1.1; in assay [9], 0.92. Besides, the inhibition in [7] was determined as 3.5%.

Take `CCCCCc1ccc(C(=O)NC(=S)Nc2ccc(NC(=O)CCCCN(C)C)cc2)cc1`: the inhibition entry in assay [1] and in assay [8] was “inactive” in each case. Moreover, the IC50 in assay [2] stood at 5.6 µM; in [4], 36.7 µM. For the same molecule, the fold change (FC) in assay [5] is 1.1; in assay [6] it was 1.1; in [9], 1.2. In [7], the inhibition amounted to 73.2%.

For the molecule `Cc1ccccc1C(=O)NC(=S)Nc1ccc(NC(=O)CCCCN(C)C)cc1`, the inhibition result in assay [1], in assay [3] and in assay [8] was “inactive” throughout. Further, the IC50 is 42.5 µM in assay [2] and greater than 90 µM in [4]. Also, the fold change (FC) in assay [5] turned out to be 0.98; in assay [6] it was 0.99; in assay [9] it was 0.84. The inhibition in assay [7] came out at 9.9%.

On to `CN(C)CCCCC(=O)Nc1ccc(NC(=O)NC(=O)c2ccc(C(C)(C)C)cc2)cc1`, for which the inhibition entry in assay [1], in assay [3] and in assay [8] was “Active” each time. In addition, the values for the IC50 in assay [2] and in assay [4] were 88.4 µM and 21.7 µM, respectively. For the same molecule, the fold change (FC) in assay [5] stood at 7.3; in assay [6], 6.9; in assay [9], 6.5. Further, the inhibition in assay [7] was found to be 93.6%.

As for `Cc1cccc(C(=O)NC(=S)Nc2ccc(NC(=O)CCCCN(C)C)cc2)c1`, the inhibition entry in assay [1], in assay [3] and in [8] was “inactive” in each case. The IC50 in assay [2] and in [4] was greater than 90 µM in each case. The fold change (FC) worked out at 0.89 in assay [5], 0.94 in [6] and 0.89 in [9]. The inhibition in assay [7] amounted to 5.2%.

For `CC(C)c1ccc(C(=O)NC(=S)Nc2ccc(NC(=O)CCCCN(C)C)cc2)cc1`, the inhibition result in assay [1], in assay [3] and in assay [8] was “Active” in each case. The IC50 in assay [2] was found to be 5.71 µM; in [4] it was 42.7 µM. Further, the fold change (FC) in assay [5] was 11.1; in [6], 8.7; in assay [9], 12. For the same molecule, the inhibition in assay [7] is 52.9%.

For the molecule `CN(C)CCCCC(=O)Nc1ccc(NC(=S)NC(=O)c2cccc(Cl)c2)cc1`, the inhibition entry in assay [1], in assay [3] and in assay [8] was “inactive” throughout. Moreover, the results for the fold change (FC) in assay [5], in assay [6] and in [9] were 1.1, 1.1 and 1, respectively. Further, the inhibition in [7] turned out to be 29.2%.

In the case of `CN(C)CCCCC(=O)Nc1ccc(NC(=S)NC(=O)c2ccc(C(C)(C)C)c(Br)c2)cc1`, the inhibition result in assay [1] and in assay [8] was “inactive” each time. Further, the inhibition entry in [3] is “Active”. Further, the fold change (FC) in assay [5] was determined as 1.1; in [6], 1.1; in assay [9] it was 1.4. For the same molecule, the inhibition in assay [7] was found to be 93.5%.

As usually defined, the inhibition is the percentage by which the read-out fell short of the control. The IC50 is the concentration needed to halve the response being measured.
